Values belong to the compound of their own block, whether it stands above or below them.
Tests used:
Format in all cases: functional, cell-based
[1] = tested on: CGTH-W-1; test: Antiproliferative activity against human CGTH-W-1 cells after 10 days; conditions: CGTH-W-1, 240 h
Procedure, shortened: (§1)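 Tested as part of a 240-line cancer cell panel (Eurofins Oncopanel); all lines were mycoplasma-negative and STR-verified. Cells were exposed to a compound concentration series in 2D culture for 10 days. The highest concentration was 10 μM or 25 μM, depending on the inhibitor. Antiproliferative IC50 was derived from the mean of three biological replicates.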

[2] = tested on: SW13; test: Antiproliferative activity against human SW13 cells after 10 days; conditions: SW13, 240 h
[3] = tested on: COR-L23; test: Antiproliferative activity against human COR-L23 cells after 10 days; conditions: COR-L23, 240 h
Procedure, shortened: (§2)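 10-day 2D proliferation screen of a broad cancer cell panel (about 240 lines, Eurofins Oncopanel). All lines were mycoplasma negative and STR verified. Compounds were dosed up to a top concentration of 10 μM or 25 μM, depending on the inhibitor. Anti-proliferative IC50 values are the average of three biological replicates.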

[4] = tested on: CAMA-1; test: Antiproliferative activity against human CAMA-1 cells after 10 days; conditions: CAMA-1, 240 h; procedure, shortened: as §1
[5] = tested on: CAL-62; test: Antiproliferative activity against human CAL-62 cells after 10 days; conditions: CAL-62, 240 h; procedure, shortened: as §1
[6] = tested on: ACHN; test: Antiproliferative activity against human ACHN cells after 10 days; conditions: 240 h; procedure, shortened: as §1
[7] = tested on: MIA PaCa-2; test: Antiproliferative activity against human Mia PaCa-2 cells after 10 days; conditions: MIA PaCa-2, 240 h
Procedure, shortened: (§3)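 Broad cancer cell line panel (Eurofins Oncopanel, about 240 lines; mycoplasma negative, STR verified) grown in 2D culture and exposed to compound in a 10-day proliferation assay. The top concentration was 10 μM for the SMYD2 inhibitor series and 25 μM for the SMYD3 inhibitor. The proliferative IC50 is taken from concentration-response data, each value the mean of three biological replicates.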

[8] = tested on: DMS-114; test: Antiproliferative activity against human DMS-114 cells after 10 days; conditions: DMS-114, 240 h; procedure, shortened: as §2
[9] = tested on: 639-V; test: Antiproliferative activity against human 639-V cells after 10 days; conditions: 240 h; procedure, shortened: as §1
[10] = tested on: SW1783; test: Antiproliferative activity against human SW1783 cells after 10 days; conditions: SW1783, 240 h
[11] = tested on: BT-549; test: Antiproliferative activity against human BT-549 cells after 10 days; conditions: BT-549, 240 h; procedure, shortened: as §1
[12] = tested on: NCI-H446; test: Antiproliferative activity against human NCI-H446 cells after 10 days; conditions: NCI-H446, 240 h; procedure, shortened: as §3
[13] = tested on: MEG-01; test: Antiproliferative activity against human MEG-01 cells after 10 days; conditions: MEG-01, 240 h; procedure, shortened: as §3
[14] = tested on: HEC-1-A; test: Antiproliferative activity against human HEC-1-A cells after 10 days; conditions: 240 h; procedure, shortened: as §2
[15] = Antiproliferative activity against human HUH-6-clone5 cells after 10 days; conditions: HUH-6-clone5, 240 h; procedure, shortened: as §2
[16] = tested on: AGS; test: Antiproliferative activity against human AGS cells after 10 days; conditions: 240 h; procedure, shortened: as §1
[17] = tested on: MCF7; test: Antiproliferative activity against human MCF7 cells after 10 days; conditions: MCF7, 240 h; procedure, shortened: as §3
[18] = tested on: Raji; test: Antiproliferative activity against human Raji cells after 10 days; conditions: 240 h
[19] = tested on: A-431; test: Antiproliferative activity against human A-431 cells after 10 days; conditions: A-431, 240 h; procedure, shortened: as §1
[20] = tested on: SU.86.86; test: Antiproliferative activity against human SU-86-86 cells after 10 days; conditions: SU.86.86, 240 h
[21] = tested on: SH-4; test: Antiproliferative activity against human SH-4 cells after 10 days; conditions: SH-4, 240 h
[22] = tested on: COR-L105; test: Antiproliferative activity against human COR-L105 cells after 10 days; conditions: COR-L105, 240 h; procedure, shortened: as §2
[23] = tested on: SNU-16; test: Antiproliferative activity against human SNU-16 cells after 10 days; conditions: SNU-16, 240 h
[24] = tested on: BFTC-905; test: Antiproliferative activity against human BFTC-905 cells after 10 days; conditions: BFTC-905, 240 h; procedure, shortened: as §1
[25] = tested on: U138-MG; test: Antiproliferative activity against human U138-MG cells after 10 days; conditions: 240 h
[26] = tested on: EFM-19; test: Antiproliferative activity against human EFM-19 cells after 10 days; conditions: EFM-19, 240 h; procedure, shortened: as §2
[27] = tested on: CRO-AP2; test: Antiproliferative activity against human CRO-AP2 cells after 10 days; conditions: CRO-AP2, 240 h; procedure, shortened: as §2
[28] = tested on: CAKI-1; test: Antiproliferative activity against human CAKI-1 cells after 10 days; conditions: CAKI-1, 240 h; procedure, shortened: as §1
[29] = Antiproliferative activity against human HLF cells after 10 days; conditions: 240 h; procedure, shortened: as §2
[30] = tested on: BeWo; test: Antiproliferative activity against human BeWo cells after 10 days; conditions: 240 h; procedure, shortened: as §1
[31] = tested on: WiDr; test: Antiproliferative activity against human WiDr cells after 10 days; conditions: 240 h
[32] = tested on: MV4-11; test: Antiproliferative activity against human MV4-11 cells after 10 days; conditions: MV4-11, 240 h; procedure, shortened: as §3
[33] = tested on: J82; test: Antiproliferative activity against human J82 cells after 10 days; conditions: J82, 240 h; procedure, shortened: as §3
[34] = tested on: ST486; test: Antiproliferative activity against human ST486 cells after 10 days; conditions: ST486, 240 h
[35] = tested on: OE19; test: Antiproliferative activity against human OE19 cells after 10 days; conditions: OE19, 240 h; procedure, shortened: as §3
[36] = Antiproliferative activity against human SK-N-BE(2)-C cells after 10 days; conditions: 240 h
[37] = tested on: HT-29; test: Antiproliferative activity against human HT-29 cells after 10 days; conditions: HT-29, 240 h; procedure, shortened: as §2
[38] = tested on: CFPAC-1; test: Antiproliferative activity against human CFPAC-1 cells after 10 days; conditions: CFPAC-1, 240 h; procedure, shortened: as §1
[39] = tested on: Ramos; test: Antiproliferative activity against human Ramos cells after 10 days; conditions: 240 h
[40] = tested on: RKO; test: Antiproliferative activity against human RKO cells after 10 days; conditions: 240 h; procedure, shortened: as §3
[41] = tested on: SHP77; test: Antiproliferative activity against human SHP77 cells after 10 days; conditions: SHP77, 240 h
[42] = tested on: NCI-H441; test: Antiproliferative activity against human NCI-H441 cells after 10 days; conditions: NCI-H441, 240 h; procedure, shortened: as §3
[43] = tested on: SAOS-2; test: Antiproliferative activity against human SAOS-2 cells after 10 days; conditions: SAOS-2, 240 h
[44] = tested on: A101D; test: Antiproliferative activity against human A101D cells after 10 days; conditions: 240 h; procedure, shortened: as §1
[45] = tested on: HT-1080; test: Antiproliferative activity against human HT-1080 cells after 10 days; conditions: HT-1080, 240 h; procedure, shortened: as §2
[46] = tested on: HT1197; test: Antiproliferative activity against human HT1197 cells after 10 days; conditions: HT1197, 240 h
Procedure, shortened: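 Cell lines run in the Eurofins Oncopanel broad cancer panel, all mycoplasma-negative and STR-verified. Cells were exposed to a compound concentration series in a 10-day proliferation assay, and an anti-proliferative IC50 was derived. Values are the mean of three biological replicates.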

[47] = tested on: T98G; test: Antiproliferative activity against human T98G cells after 10 days; conditions: 240 h
[48] = tested on: MES-SA; test: Antiproliferative activity against human MES-SA cells after 10 days; conditions: 240 h; procedure, shortened: as §3
[49] = tested on: A-427; test: Antiproliferative activity against human A-427 cells after 10 days; conditions: A-427, 240 h; procedure, shortened: as §1
[50] = tested on: BT-474; test: Antiproliferative activity against human BT-474 cells after 10 days; conditions: BT-474, 240 h; procedure, shortened: as §1

IC50 [2]: 2.68 µM
IC50 [6]: 3.21 µM
IC50 [7]: 2.03 µM
IC50 [10]: 2.96 µM
IC50 [11]: 3.29 µM
IC50 [12]: 3.16 µM
IC50 [16]: 1.27 µM
IC50 [17]: 3.11 µM
IC50 [18]: 1.59 µM
IC50 [19]: 6.35 µM
IC50 [23]: 0.993 µM
IC50 [32]: 1.01 µM
IC50 [37]: 1.26 µM
IC50 [39]: 1.04 µM
IC50 [42]: 5.63 µM
IC50 [45]: 1.98 µM
IC50 [50]: 2.94 µM
SMILES: Cc1cn(CCN2CCN(c3ccccc3-c3cc(C#N)cc(C(=O)NCCCN4CCCC4)c3)CC2)c2ccccc12
IC50 [1]: 2.87 µM
IC50 [3]: 2.21 µM
IC50 [4]: 2.93 µM
IC50 [5]: 2.07 µM
IC50 [8]: 2.33 µM
IC50 [9]: 1.14 µM
IC50 [13]: 1.28 µM
IC50 [14]: 1.05 µM
IC50 [15]: 1.34 µM
IC50 [20]: 3.55 µM
IC50 [21]: 1.15 µM
IC50 [22]: 1.11 µM
IC50 [24]: 2.5 µM
IC50 [25]: 4.54 µM
IC50 [26]: 2.68 µM
IC50 [27]: 2.26 µM
IC50 [28]: 2.79 µM
IC50 [29]: 2.44 µM
IC50 [30]: 2.88 µM
IC50 [31]: 0.838 µM
IC50 [33]: 3.15 µM
IC50 [34]: 0.955 µM
IC50 [35]: 2.52 µM
IC50 [36]: 3.31 µM
IC50 [38]: 1.48 µM
IC50 [40]: 1.04 µM
IC50 [41]: 1.65 µM
IC50 [43]: 3.03 µM
IC50 [44]: 1.23 µM
IC50 [46]: 1.56 µM
IC50 [47]: 5.87 µM
IC50 [48]: 2.3 µM
IC50 [49]: 1.34 µM

IC50 [2]: > 10 µM
IC50 [6]: > 10 µM
IC50 [7]: > 10 µM
IC50 [10]: > 10 µM
IC50 [11]: > 10 µM
IC50 [12]: > 10 µM
IC50 [16]: > 10 µM
IC50 [17]: > 10 µM
IC50 [18]: > 10 µM
IC50 [19]: > 10 µM
IC50 [23]: > 10 µM
IC50 [32]: > 10 µM
IC50 [37]: > 10 µM
IC50 [39]: > 10 µM
IC50 [42]: > 10 µM
IC50 [45]: > 10 µM
IC50 [50]: > 10 µM
SMILES: O=C(NC1CN(Cc2cnn(Cc3ccccc3)c2)C1)c1cn(C2CC2)nn1
IC50 [1]: > 10 µM
IC50 [3]: > 10 µM
IC50 [4]: > 10 µM
IC50 [5]: > 10 µM
IC50 [8]: > 10 µM
IC50 [9]: > 10 µM
IC50 [13]: > 10 µM
IC50 [14]: > 10 µM
IC50 [15]: > 10 µM
IC50 [20]: > 10 µM
IC50 [21]: > 10 µM
IC50 [22]: > 10 µM
IC50 [24]: > 10 µM
IC50 [25]: > 10 µM
IC50 [26]: > 10 µM
IC50 [27]: 0.075 µM
IC50 [28]: > 10 µM
IC50 [29]: > 10 µM
IC50 [30]: > 10 µM
IC50 [31]: > 10 µM
IC50 [33]: > 10 µM
IC50 [34]: > 10 µM
IC50 [35]: > 10 µM
IC50 [36]: > 10 µM
IC50 [38]: > 10 µM
IC50 [40]: > 10 µM
IC50 [41]: > 10 µM
IC50 [43]: > 10 µM
IC50 [44]: > 10 µM
IC50 [46]: > 10 µM
IC50 [47]: > 10 µM
IC50 [48]: > 10 µM
IC50 [49]: > 10 µM

From ChEMBL document CHEMBL5674880 (PLoS One, 2018)
